Screening results as filed in PubChem.
Rows were chosen to be rich in hits. Some 2.6% of all compounds tested hit in one or more screens of this group.
MITF act: activators of MITF-driven TRPM1 promoter reporter, primary screen, cell-based, SK-MEL-5, luciferase, single point; actives 0.75% (n = 300,000); SK-MEL-5 TRPM1-promoter luciferase, 24 h; % of positive control, neutral wells = 0; AID 588334, 2011; activation, % at 12.5 µM;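 active = mean activation of at least 80% with every replicate also reaching 80%; inconclusive = mean reaches 80% but some replicate falls short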;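 also: 0% = neutral control wells and 100% = parthenolide positive control wells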
Xi reactivation: activators of inactive X chromosome reactivation, primary screen, imaging, XiGFP fibroblasts, GFP high-content imaging, set 2. actives 0.055% (n = 360,000). activation, % at 7.58 µM. XiGFP mouse fibroblasts, % GFP-positive cells imaging, 3 d; cells co-treated with 5-aza-dC sensitizer; scaled so ellipticine positive control = 100%;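 active = mean normalized replicate activation at least 10% and every replicate at or above 10%; inconclusive = only one of the two criteria met; inactive = mean below 10% and not all replicates reach 10%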;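 also: 0% = median of on-plate neutral control wells and 100% = ellipticine 6 µM median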
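assay system = SV40-immortalized XiGFP fibroblast cells, line 68-5-11 | buffer or medium = DMEM plus 5-aza-dC sensitizer | doses = single-point pinned compound dosing | times = 3-day compound exposure, then 15 min fixation at room temperature | benchmarks = positive control ellipticine, 6 µM final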
Wnt bcat act: Wnt/beta-catenin pathway activators, primary screen, cell-based, plate reader, single point; activation, % at 9.35 µM; actives 1.2% (n = 300,000); AID 743398, 2014; Wnt/beta-catenin reporter cell assay, activator; in the data active = activation above about 30%, passing the limit was not always enough; inconclusive = no clear call, values can overlap the other calls;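 also: 0% = neutral control wells and 100% = positive control wells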
Vif inh: HIV Vif self-association inhibitors, primary screen, imaging, HEK293T, single point; inhibition, % at 7.49 µM; AID 602346, 2012; HEK293T cells, Vif self-association by quenched fluorescence, 24 h; actives 0.35% (n = 340,000); in the data active = inhibition above about 50%, passing the limit was not always enough; inconclusive = no clear call, values can overlap the other calls; inactive = below about 31%
esBAF inh: Bmi1 luciferase reporter increase in mESCs, primary screen, esBAF inhibitor project, mouse ES cells, Bmi1 luciferase knock-in, single point; reporter increase, % at 12.5 µM; actives 2% (n = 350,000); 24 h; 100% = twice the neutral-well signal; in the data active = activation above about 40%; inconclusive = no clear call, values can overlap the other calls;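 also: 0% = median of the plate's neutral control wells and 100% = double that signal; a rise in the Bmi1 reporter signal indicates esBAF inhibition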
* marks the source's active call; other numbers are inactive results; i = inactive; ? = inconclusive; . = no result given.

SMILES	MITF act	Xi reactivation	Wnt bcat act	Vif inh	esBAF inh
Cc1cccc(-c2ccc([C@@H]3[C@H](CO)N4C(=O)CN(C(=O)c5cnccn5)C[C@@H]34)cc2)c1	.	0.1	.	.	.
CC1CCN(c2ccc(NC(=S)NC(=O)c3ccco3)cc2)CC1	16.6	.	.	-20.6	45.8*
CCCNC(=O)N1CC2(CCN(CC3CCCC3)CC2)c2c([nH]c3cc(OC)ccc23)[C@@H]1CO	.	0.3	.	.	.
CC(SC1=NCCS1)C(=O)Nc1nnc(-c2ccc(Cl)cc2)s1 (configuration not stated)	45.8	0.0	5.5	.	43.0*
Cc1ccc(NC(=O)CCc2c(C)nn(-c3ccc(N4CCOCC4)nn3)c2C)cc1F	59.8	0.0	5.9	-9.2	52.6*
O=C1c2ccccc2C(=O)N1CCCOc1ccccc1	29.4	.	7.8	-15.2	?
COc1ccc(Nc2ccnc(Nc3ccc(OC)cc3)n2)cc1	24.6	0.0	48.1*	-7.8	.
Cc1nc(Nc2ccccc2)sc1C(=O)c1ccccc1	.	0.0	42.3*	-3.4	.
CC1CCC(NC(=O)CN2C(=O)c3ccccc3S2(=O)=O)CC1 (configuration not stated)	-0.4	0.0	4.1	58.7*	-2.1
NS(=O)(=O)c1ccc(NC(=O)c2ccc(OCC3CCCO3)cc2)cc1 (configuration not stated)	14.6	-0.1	-0.8	0.9	6.6
C[C@H]1CN([C@@H](C)CO)C(=O)Cc2cc(NC(=O)Nc3ccccc3)ccc2O[C@H]1CN(C)S(=O)(=O)c1ccccc1	.	.	.	.	4.3
O=C(c1ccccc1)n1c2ccccc2c(=O)n1-c1ccccc1CCl	.	.	.	1.5	87.1*
Cc1ccc(NC(=O)O/N=C/c2ccc(F)cc2)cc1	.	-0.1	7.4	6.0	55.5*
CCN1C(=S)SC(=O)C1=C1C=C(C)N(Cc2ccco2)C(C)=C1	56.8	.	18.6	i	72.0*
Cc1ccc2cc3cc(C(=O)NC4CCCCC4)oc3nc2c1	43.8	0.1	13.4	-4.1	46.6*
COC(=O)CSc1nc2ccc(C)cc2cc1C#N	52.7	0.0	67.1*	7.1	.
COc1cc(Cl)cc(/C=C/c2ccc3cccc(O)c3n2)c1OC	10.9	0.8	16.7	0.3	29.8
O=C(C[C@@H]1CC[C@@H]2[C@H](COC[C@H](O)CN2Cc2ccc(Oc3ccccc3)cc2)O1)Nc1nccs1	.	0.8	.	.	-12.8
CCCCCC(=O)Nc1nc2ccccc2[nH]1	.	.	53.4*	-14.1	?
O=C(c1c(F)cccc1F)N1CCCC(c2nc(-c3cccs3)no2)C1 (configuration not stated)	47.8	0.2	13.1	-13.9	80.8*
COc1ccccc1C(=O)N(C)c1nnc(-c2ccccc2)s1	63.4	0.0	39.8*	-6.5	49.2*
NC(CCc1ccccc1)c1csc(Nc2ccc(C(=O)c3ccccc3)cc2)n1 (configuration not stated)	.	7.9	-4.6	56.8*	-5.0
CCN1C(=O)CC(N2CCN(c3ccc(Cl)cc3)CC2)C1=O (configuration not stated)	-0.1	.	-0.1	4.1	-3.8
O=c1cc(-c2ccc(Cl)c(Cl)c2)[nH][nH]1	-2.5	.	.	-3.5	4.5
COc1ccccc1-c1ccc2c(c1)O[C@H](CN(C)C(=O)Nc1cccc(F)c1)[C@@H](C)CN([C@H](C)CO)S2(=O)=O	.	0.3	.	.	2.8
SMILES	MITF act	Xi reactivation	Wnt bcat act	Vif inh	esBAF inh
CCN1C(=O)CC(N2CCN(c3ccc(C(=O)c4ccccc4)cc3)CC2)C1=O (configuration not stated)	48.2	.	-0.8	-3.3	54.8*
C[C@H](CO)N1C[C@H](C)[C@@H](CN(C)Cc2ccc(C(=O)Nc3ccccc3N)cc2)Oc2c(NC(=O)c3cnccn3)cccc2C1=O	.	-0.3	.	.	-18.2
COc1ccc(CCNc2oc(-c3ccc(C)cc3)nc2C#N)cc1OC	24.7	0.2	-0.1	-5.9	4.8
COc1ccc(S(=O)(=O)Nc2ccc3c(c2)C(=O)N([C@@H](C)CO)C[C@@H](C)[C@@H](CN(C)S(=O)(=O)c2ccc(F)cc2)O3)cc1	.	0.0	.	.	0.5
O=C(NN=C1C2CC3CC1CC(Cl)(C3)C2)c1ccccn1	8.0	0.0	.	-12.2	47.7*
COc1ccc(OCc2cc(C(=O)N3CCCCCC3)no2)c(Cl)c1	?	-0.1	17.4	.	.
COc1ccc2nc3ccccc3nc2c1NC(=O)c1ccc(Cl)cc1	-12.7	0.3	.	105.7*	0.4
Cc1noc(C)c1NC(=O)NCC[C@@H]1CC[C@H](NC(=O)Cc2cccnc2)[C@H](CO)O1	.	0.4	.	.	1.1
CCOc1ccc2nc(N3CCCCCC3)sc2c1	63.7	.	20.9	-1.3	2.6
Cc1ccc(C)c(OCc2cc(C(=O)N3CCC(N4CCCC(O)C4)CC3)no2)c1 (configuration not stated)	9.5	0.2	0.5	-2.5	0.8
O=C(Nc1ccccc1Cl)NC1CCCCCCC1	53.4	0.0	15.7	-6.7	58.9*
CC(C)=CCC/C(C)=C/CNC(=O)C[C@H]1C[C@H](C(=O)N2CCCCC2)[C@@]2(CCc3ccccc3)c3[nH]c4cc(CCC(=O)N(C)C)ccc4c3CCN2C1=O	-41.3	0.2	0.5	-5.0	52.3*
C#CCN1C(=O)S/C(=C/C=C/c2ccc(N(C)C)cc2)C1=O	32.4	-0.1	44.8*	87.4*	79.3*
O=C(NCc1ccc(Cl)cc1)c1ccc(-c2ccccc2C(F)(F)F)o1	2.2	0.2	-0.4	-0.9	3.3
O=C(C[C@@H]1CC[C@@H](NC(=O)C2CC2)[C@H](CO)O1)Nc1nccs1	.	-0.4	.	.	-2.7
O=c1c2ccccc2oc2cc(Br)ccc12	21.7	0.2	-3.2	6.5	70.5*
CN(C)S(=O)(=O)c1ccc(C(=O)Nc2nc3ccccc3[nH]2)cc1	61.5	0.1	13.4	-9.6	65.7*
c1ccc(-c2cn(CC3CCCCC3)nn2)cc1	44.7	0.0	31.9*	-1.7	65.2*
COC(=O)c1c(-c2cc(OC)cc(OC)c2)sc2ccc(OC)cc12	36.9	0.1	7.3	5.0	20.1
c1ccc(-c2cc3nc(NCc4ccc5c(c4)OCO5)ccn3n2)cc1	.	0.0	2.1	-9.3	52.4*
Fc1cccc(F)c1/C=N/Nc1ccccn1	12.5	0.2	5.9	.	.
Cc1cccc(/C=C(\c2nc3ccccc3[nH]2)S(=O)(=O)c2ccccc2)c1	-84.6	0.4	40.5*	23.2	4.7
Cc1ccc(S(=O)(=O)Nc2ccc3c(c2)C(=O)N([C@@H](C)CO)C[C@H](C)[C@H](CN(C)S(=O)(=O)c2ccc(F)cc2)OCCCC[C@@H](C)O3)cc1	.	-1.0	.	.	8.0
COc1cccc(NC(=O)N2C[C@@H](O)COC[C@@H]3O[C@@H](CC(=O)NCc4ccccc4F)CC[C@H]32)c1	.	-0.1	.	.	-0.2
CCSc1nnc(NC(=O)c2cccc(OCc3c(C)noc3C)c2)s1	.	.	.	-37.6	3.9
O=C(Nc1nnc(-c2ccccc2)s1)c1ccccc1O	45.4	0.2	10.4	-4.4	67.4*
COc1cc(-c2cnc3c(NC=O)cc(-c4ccc(C)cc4)cn23)cc(OC)c1OC	.	2.2	.	31.7	-13.0
Cc1ccc(S(=O)(=O)N(C)C[C@H]2OCCCC[C@@H](C)Oc3ccc(NC(=O)CCC(F)(F)F)cc3C(=O)N([C@@H](C)CO)C[C@H]2C)cc1	.	0.4	.	.	-0.5
C[C@H]1CN([C@@H](C)CO)C(=O)c2cccc(NC(=O)c3ccc(-c4nccs4)cc3)c2O[C@@H]1CN(C)S(=O)(=O)c1cccs1	.	0.4	.	.	-6.1
